According to ChEMBL document CHEMBL5712087, “Targeting bromodomain-containing protein 4 (BRD4) inhibits MYC expression in colorectal cancer cells” (Neoplasia, 2019):
Calls of active or inactive are those of the source. The rule behind the calls is not given here.

Tests used:
[1] = tested on: HT-29; assay: Inhibition of colony formation in human HT-29 cells at 5 to 10 uM by crystal violet staining analysis; format: functional, cell-based; conditions: dose 5-10 µM
Outline: (§1)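 Cells (1-2x10^3) were plated in six-well plates and, after 48 h, exposed to the PROTAC at the stated concentrations for 3–5 days. Plates were then methanol-fixed and stained with crystal violet. Culture was at 37 °C, 5% CO2, with 10% FCS. Media were RPMI 1640 (Caco2, COLO320, DLD1, LS174t), McCoy's (HCT116, HT29) or DMEM/HamsF12 (SW480). Experiments were done ≥3 times.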

[2] = tested on: LS174T; assay: Inhibition of colony formation in human LS174T cells at 5 to 10 uM by crystal violet staining analysis; format: functional, cell-based; conditions: dose 5-10 µM; outline: as §1
[3] = target: T1, von Hippel-Lindau disease tumor suppressor/Bromodomain-containing protein 4 (Homo sapiens) (UniProt O60885+P40337); assay: PROTAC activity at BRD4/VHL E3 ligase in human LS174T cells assessed as BRD4 protein degradation at 250 nM pretreated with VHL siRNA by Western blot analysis; format: cell-based
[4] = target: T1, von Hippel-Lindau disease tumor suppressor/Bromodomain-containing protein 4 (Homo sapiens); assay: PROTAC activity at BRD4/VHL E3 ligase in human COLO 320 cells assessed as decrease in BRD4 protein degradation at 5 to 10 uM for 24 hrs by Western blot analysis; format: cell-based; conditions: dose 5-10 µM
Outline: (§2)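 Eight CRC lines exposed 24 h to PROTAC at 5 or 10 µM (stocks 2 mM in DMSO, diluted in PBS or medium). Lysis in RIPA with protease/phosphatase inhibitors and 2.5 mmol/l DTT; 15 µg protein on 10% SDS-PAGE, semi-dry transfer to nitrocellulose. Anti-BRD4 or anti-MYC at 1:1,000 overnight at 4 °C; GAPDH or β-actin loading control; chemiluminescence.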

[5] = target: T1, von Hippel-Lindau disease tumor suppressor/Bromodomain-containing protein 4 (Homo sapiens); assay: PROTAC activity at BRD4/VHL E3 ligase in human Caco-2 cells assessed as decrease in MYC protein expression at 5 to 10 uM for 24 hrs by Western blot analysis; format: cell-based; conditions: dose 5-10 µM; outline: as §2
[6] = tested on: DLD-1; assay: Inhibition of colony formation in human DLD-1 cells at 5 to 10 uM by crystal violet staining analysis; format: functional, cell-based; conditions: dose 5-10 µM; outline: as §1
[7] = target: T1, von Hippel-Lindau disease tumor suppressor/Bromodomain-containing protein 4 (Homo sapiens); assay: PROTAC activity at BRD4/VHL E3 ligase in human LS174T cells assessed as BRD4 protein degradation at 100 to 500 nM pretreated with proteasome inhibitor MG132 for 4 hrs by Western blot analysis; format: cell-based; conditions: dose 100-500 nM
Outline: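 LS174t cells were pre-incubated for 4 h with the proteasome inhibitor MG132 (10 mM DMSO stock) before PROTAC addition. BRD4 was then immunoblotted from RIPA lysates (15 µg, 10% SDS-PAGE, nitrocellulose, primary 1:1,000 overnight at 4 °C), with GAPDH/β-actin as loading control.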

[8] = tested on: LS174T; assay: Inhibition of colony formation in human LS174T cells for 3 days by crystal violet staining analysis; format: functional, cell-based; conditions: time 3.0 day; outline: as §1
[9] = tested on: Caco-2; assay: Inhibition of colony formation in human Caco-2 cells at 5 to 10 uM by crystal violet staining analysis; format: functional, cell-based; conditions: dose 5-10 µM; outline: as §1
[10] = target: T1, von Hippel-Lindau disease tumor suppressor/Bromodomain-containing protein 4 (Homo sapiens); assay: PROTAC activity at BRD4/VHL E3 ligase in human LS174T cells assessed as decrease in MYC protein expression at 5 to 10 uM for 24 hrs by Western blot analysis; format: cell-based; conditions: dose 5-10 µM
Outline: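 Eight CRC lines, including LS174t (RPMI 1640) and SW480 (DMEM/HamsF12), all with 10% FCS, were treated with PROTAC at 5 and 10 µM. BRD4 and MYC proteins were detected by immunoblot (RIPA lysate, 15 µg, 10% gel, primary 1:1,000 overnight at 4 °C), with GAPDH/β-actin as loading control.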

[11] = target: T1, von Hippel-Lindau disease tumor suppressor/Bromodomain-containing protein 4 (Homo sapiens); assay: PROTAC activity at BRD4/VHL E3 ligase in human HCT116 p53-/- cells assessed as decrease in MYC protein expression at 5 to 10 uM for 24 hrs by Western blot analysis; format: cell-based; conditions: HCT-116, dose 5-10 µM; outline: as §2
[12] = tested on: SW480; assay: Inhibition of colony formation in human SW480 cells at 5 to 10 uM by crystal violet staining analysis; format: functional, cell-based; conditions: dose 5-10 µM; outline: as §1
[13] = tested on: HCT-116; assay: Inhibition of colony formation in human HCT-116 p53-/- cells at 5 to 10 uM by crystal violet staining analysis; format: functional, cell-based; conditions: dose 5-10 µM; outline: as §1
[14] = target: T1, von Hippel-Lindau disease tumor suppressor/Bromodomain-containing protein 4 (Homo sapiens); assay: PROTAC activity at BRD4/VHL E3 ligase in human LS174T cells assessed as complete BRD4 protein degradation at […] for 24 hrs by Western blot analysis; format: cell-based
Outline: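 LS174t cells (RPMI 1640, 10% FCS) were exposed to 1 nM–10 µM for 24 h. Lysates in RIPA with inhibitors and 2.5 mmol/l DTT; 15 µg protein was run on 10% SDS-PAGE and transferred to nitrocellulose. BRD4 or MYC primary antibodies were used at 1:1,000 overnight at 4 °C, HRP secondary 1:10,000, and GAPDH/β-actin as loading control. Detection was by chemiluminescence.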

[15] = tested on: HCT-116; assay: Inhibition of colony formation in human HCT-116 p53+/+ cells at 5 to 10 uM by crystal violet staining analysis; format: functional, cell-based; conditions: dose 5-10 µM; outline: as §1
[16] = target: T1, von Hippel-Lindau disease tumor suppressor/Bromodomain-containing protein 4 (Homo sapiens); assay: PROTAC activity at BRD4/VHL E3 ligase in human HCT116 p53+/+ cells assessed as decrease in MYC protein expression at 5 to 10 uM for 24 hrs by Western blot analysis; format: cell-based; conditions: HCT-116, dose 5-10 µM; outline: as §2
[17] = tested on: COLO 320; assay: Inhibition of colony formation in human COLO 320 cells at 5 to 10 uM by crystal violet staining analysis; format: functional, cell-based; conditions: dose 5-10 µM; outline: as §1
[18] = target: T2, Protein cereblon/Bromodomain-containing protein 4 (Homo sapiens) (UniProt O60885+Q96SW2); assay: PROTAC activity at BRD4/Cereblon in human COLO 320 cells assessed as decrease in MYC protein expression at 5 to 10 uM for 24 hrs by Western blot analysis; format: cell-based; conditions: dose 5-10 µM; outline: as §2
[19] = target: T2, Protein cereblon/Bromodomain-containing protein 4 (Homo sapiens); assay: PROTAC activity at BRD4/Cereblon in human LS174T-dbet1 resistant cells assessed as MYC mRNA level at 500 to 1000 nM for 24 hrs by RT-qPCR analysis; format: cell-based; conditions: dose 500-1000 nM
Outline: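 Total RNA from 10^6 cells after 24 h treatment, Trizol-extracted and integrity-checked. 0.7 µg reverse transcribed, then SYBR-type qPCR: 95 °C 5 min, 40 cycles of 95 °C 15 s/60 °C 60 s. Melting curves checked. MYC or BRD4 normalised to PPIA and ACTB by ΔΔCq. At least three experiments; means ± SD.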

[20] = target: T2, Protein cereblon/Bromodomain-containing protein 4 (Homo sapiens); assay: PROTAC activity at BRD4/Cereblon in human LS174T cells assessed as decrease in MYC protein expression at […] for 24 hrs by Western blot analysis; format: cell-based
Outline: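 Cells treated 24 h across 1 nM–10 µM range (fibroblasts at 500/1000 nM). Immunoblot: RIPA lysate with 2.5 mmol/l DTT, 15 µg per lane on 10% SDS-PAGE, nitrocellulose, 5% milk block 1 h. BRD4 or MYC primary 1:1,000 overnight at 4 °C, HRP secondary 1:10,000 for 60 min; GAPDH/β-actin loading control; ECL detection.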

T2 sequence (Q96SW2 whole entry, looked up, other chains not shown): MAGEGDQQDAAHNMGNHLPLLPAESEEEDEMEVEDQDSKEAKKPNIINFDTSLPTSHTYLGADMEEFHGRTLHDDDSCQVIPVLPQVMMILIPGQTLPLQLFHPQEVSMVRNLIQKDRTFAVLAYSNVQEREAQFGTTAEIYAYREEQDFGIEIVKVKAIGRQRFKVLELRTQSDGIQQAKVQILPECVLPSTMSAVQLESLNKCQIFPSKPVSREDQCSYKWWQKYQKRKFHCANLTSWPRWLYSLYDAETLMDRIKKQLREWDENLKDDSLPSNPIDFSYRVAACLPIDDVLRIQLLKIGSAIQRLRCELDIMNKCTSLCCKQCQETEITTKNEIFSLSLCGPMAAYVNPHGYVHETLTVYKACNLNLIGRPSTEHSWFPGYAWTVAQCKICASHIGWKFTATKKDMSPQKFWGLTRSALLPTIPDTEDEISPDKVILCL
T1 sequence (P40337 whole entry, looked up, other chains not shown): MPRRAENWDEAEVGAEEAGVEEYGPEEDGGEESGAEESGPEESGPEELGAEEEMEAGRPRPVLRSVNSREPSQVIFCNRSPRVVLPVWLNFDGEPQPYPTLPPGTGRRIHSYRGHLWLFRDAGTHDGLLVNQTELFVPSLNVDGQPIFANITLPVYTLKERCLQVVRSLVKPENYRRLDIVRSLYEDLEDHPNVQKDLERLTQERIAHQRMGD

Row | SMILES | inhibition [1] | inhibition [2] | Activity [3] | Activity [4] | Activity [5] | inhibition [6] | Activity [7] | inhibition [8] | inhibition [9] | Activity [10] | Activity [11] | inhibition [12] | inhibition [13] | Activity [14] | inhibition [15] | Activity [16] | inhibition [17] | Activity [18] | Activity [19] | Activity [20]
1 | Cc1ncsc1-c1ccc(CNC(=O)[C@@H]2C[C@@H](O)CN2C(=O)[C@@H](NC(=O)COCCOCCOCCNC(=O)C[C@@H]2N=C(c3ccc(Cl)cc3)c3c(sc(C)c3C)-n3c(C)nnc32)C(C)(C)C)cc1 | Active | Active | inactive | Active | Active | Active | inactive | Dose-Dependent Effect | Active | Active | Active | Active | Active | Active | Active | Active | Active | – | – | –
2 | Cc1sc2c(c1C)C(c1ccc(Cl)cc1)=N[C@@H](CC(=O)NCCCCNC(=O)COc1cccc3c1C(=O)N(C1CCC(=O)NC1=O)C3=O)c1nnc(C)n1-2 (some centres undefined) | Active | Active | – | – | – | Active | – | Dose-Dependent Effect | Active | – | – | Active | Active | – | Active | – | Active | Active | inactive | Active
